A selection: hits, their analogues and other compounds. The true share with any hit is near 0.73%.
Cardiac RTF inh: cardiac RTF calcium desensitization; P19429+P45379; IANBD-labeled cardiac RTF, Ca2+ fluorescence; inhibition, % at 7.15 µM; hit rate 0.12% among 340,000;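 active = inhibition above the mean inhibition of all tested compounds plus 3 SD, cut at about 17% in these data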;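 note: assay run at fixed EC70 calcium of 1.6 mM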
RTF Ca sens act: increases calcium sensitivity of human cardiac regulated thin filaments; AID 493008; IANBD-labeled TnC RTF fluorescence at EC20 calcium; 0% EC20 calcium, 100% full calcium; P19429+P45379; activation, % at 7.2 µM; hit rate 0.24% among 340,000;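 active = activation above the mean over all tested compounds plus 3 SD, cut at about 30% in these data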;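 note: rise in fluorescence read as greater calcium sensitivity of cardiac thin filaments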
C-LANA FP: blocks KSHV LANA C-terminal domain binding to DNA; MBP-C-LANA/FAM-LBS DNA binding, fluorescence polarization; inhibition, % at 9 µM; hit rate 0.078% among 340,000;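 active = highest replicate inhibition at or above 60% at 9 µM, even if other replicates fall short; inactive = all replicates below 60% inhibition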
DDE Tn6 FP inh: DD(E)-Tn6 binding inhibition, primary FP screen; hit rate 0.21% among 370,000; inhibition, % at 8.3 µM; AID 720509; Fibrin DD(E) TRITC-Tn6 fluorescence polarization displacement;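 active = inhibition above a per-campaign cutoff: mean of compounds within control limits plus 3 SD, cut at about 15% in these data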
Target sequence (P02675 whole entry, looked up): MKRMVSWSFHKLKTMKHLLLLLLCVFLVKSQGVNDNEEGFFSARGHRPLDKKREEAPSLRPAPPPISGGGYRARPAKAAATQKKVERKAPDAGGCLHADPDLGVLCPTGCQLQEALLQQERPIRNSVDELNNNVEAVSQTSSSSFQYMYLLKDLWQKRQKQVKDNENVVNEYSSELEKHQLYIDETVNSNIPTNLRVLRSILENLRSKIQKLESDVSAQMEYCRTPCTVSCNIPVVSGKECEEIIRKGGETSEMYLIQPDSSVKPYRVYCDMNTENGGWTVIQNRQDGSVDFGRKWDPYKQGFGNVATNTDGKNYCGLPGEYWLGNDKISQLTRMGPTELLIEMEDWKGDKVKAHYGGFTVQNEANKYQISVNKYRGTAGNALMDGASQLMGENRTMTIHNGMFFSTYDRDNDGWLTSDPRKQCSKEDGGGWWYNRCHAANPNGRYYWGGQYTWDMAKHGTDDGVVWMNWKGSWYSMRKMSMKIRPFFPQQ
DDE Tn7 FP inh: inhibitors of Tn7 peptide binding to human fibrin DD(E); hit rate 0.13% among 370,000; inhibition, % at 8.3 µM; AID 720508; FP displacement of FITC-Tn7 peptide from fibrin DD(E); 0% = median of compound wells per plate; P02675;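 active = inhibition above the mean of compounds falling within the control limits plus 3 SD of them, cut at about 14% in these data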
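Assay system: human fibrin DD(E). Input: DD(E) 2 µM final. Medium: Tris buffer with calcium and detergent, pH 7.8. Compound dosing: single point at 8.3 µM. Timing: 10 min plus 3 h, room temperature. Technique: fluorescence polarization of the labelled Tn7 tracer. Read-out: percent inhibition. Replicates: singlicate testing.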
Keap1 Nrf2 FP: inhibitors of human Keap1-Nrf2 protein-protein interaction | inhibition, % at 9.4 µM | Keap1 Kelch-Nrf2 peptide fluorescence polarization, 1536-well | Q14145 | hit rate 0.15% among 340,000; in the data active = inhibition above about 12%;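 note: human Keap1 Kelch domain with fluorescein labeled Nrf2 9mer peptide probe; higher means more block of Keap1 binding to Nrf2 peptide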
Of the large screens only hits and unclear results are named; the others gave an inactive call.

O=S(=O)(O)c1cc(O)c2c(O)c(N=Nc3cc(Cl)ccc3O)c(S(=O)(=O)O)cc2c1	Cardiac RTF inh 27.2 (no result: DDE Tn6 FP inh, DDE Tn7 FP inh)
CCOc1ccc(C2C(C#N)=C(N)SC(N)=C2C#N)cc1OCC	RTF Ca sens act 41.7
COC(=O)C1CN(C2CC2)CCS(=O)(=O)N1Cc1cn(Cc2ccccc2)nn1 (centres undefined)	none (no result: Cardiac RTF inh, RTF Ca sens act, C-LANA FP, Keap1 Nrf2 FP)
COC(=O)[C@]12C[C@H](CC(=O)NCC34CC5CC(CC(C5)C3)C4)C(=O)N(CCC3=CCCCC3)C1=C[C@H](C1CCCC1)O[C@@H]2C	none (no result: Cardiac RTF inh, RTF Ca sens act, C-LANA FP, Keap1 Nrf2 FP)
Cc1ccc(O)c(C(=O)c2cc(C#N)c(=O)n(-c3nccs3)c2)c1	RTF Ca sens act 68.9
CN(C)c1ccc(N=Cc2nc(-c3ccccc3)oc2O)cc1	RTF Ca sens act 45.2
CCOC(=O)N1CCN(C(=O)C[C@H]2C[C@@]3(C(=O)OC)C(=C[C@H](C(C)C)O[C@@H]3C3CC3)N(Cc3ccc(Cl)cc3Cl)C2=O)CC1	none (no result: Cardiac RTF inh, RTF Ca sens act, C-LANA FP, Keap1 Nrf2 FP)
COc1ccccc1C(=O)NN(C)C1=NS(=O)(=O)c2ccccc21	RTF Ca sens act 59.9
CC1CCN(c2ccc3c(c2)S(=O)(=O)c2cccc(C(=O)NCc4ccc(F)cc4)c2C3=O)CC1	RTF Ca sens act 105.3
CN1CC(c2ccccc2)C2(SC(=S)N(Cc3ccco3)C2=O)C12C(=O)Nc1ccccc12 (centres undefined)	DDE Tn7 FP inh 14.8
CCN1CCN(Cc2c(O)ccc3c2O/C(=C\C=C\c2ccccc2)C3=O)CC1	RTF Ca sens act 139.7
O=C(O)c1ccc(NC2=C(Cl)C(=O)c3ccccc3C2=O)cc1	Keap1 Nrf2 FP 9.3
COC(=O)[C@]12C[C@H](CC(=O)N3CCCCC3)C(=O)N(CCc3ccc(OC)c(OC)c3)C1=C[C@H](COCc1ccccc1)O[C@@H]2C	none (no result: Cardiac RTF inh, RTF Ca sens act, C-LANA FP, Keap1 Nrf2 FP)
O=C(CC1CCCC1)N[C@H](C(=O)N1CCC[C@H]1C(=O)NC1CCCC1)c1ccccc1	none (no result: Cardiac RTF inh, RTF Ca sens act, C-LANA FP, Keap1 Nrf2 FP)
N#CC1=C(N)SC(N)=C(C#N)C1c1cccc(Oc2ccccc2)c1	RTF Ca sens act 37.3
Cc1cc(/C=C2\SC(=S)N(C)C2=O)c(C)n1-c1ccccc1O	RTF Ca sens act 44.1
COc1ccccc1NC(=O)OC1CC2CC1[C@H]1CCCCN1[C@H]2C (some centres undefined)	none (no result: Cardiac RTF inh, RTF Ca sens act, C-LANA FP, Keap1 Nrf2 FP)
Nc1sc2c(c1C(=O)NCCc1ccccc1)CCCC2	DDE Tn6 FP inh 27.9 (no result: Cardiac RTF inh, RTF Ca sens act, C-LANA FP, Keap1 Nrf2 FP)
C=CCNC(=O)CN(Cc1ccccc1)S(=O)(=O)c1ccc(C)cc1	none
CCN(CC)S(=O)(=O)c1cccc(-c2nnc(SCC(N)=O)n2C)c1	none
COc1ccccc1/C=C/C=C1\Oc2c(ccc(O)c2CN2CCN(CCO)CC2)C1=O	RTF Ca sens act 239.3
CN(C)NC(=O)c1ccc([N+](=O)[O-])s1	RTF Ca sens act 30.9
O=C1/C(=C/C=C/c2ccccc2)Oc2c1ccc(O)c2CN1CCN(CCO)CC1	RTF Ca sens act 42.8
N#C/C(=C\c1ccc(N2CCCCC2)o1)C(N)=O	RTF Ca sens act 55.7
CC1CCN(c2ccc3c(c2)S(=O)(=O)c2cccc(C(=O)NC4CCCCC4)c2C3=O)CC1	RTF Ca sens act 33.0
N[C@@H](C(=O)N[C@@H]1C(=O)N2C(C(=O)O)=C(Cl)CS[C@H]12)c1ccccc1	none
O=C(Nc1nc2c(s1)CN(Cc1ccccc1)CC2)C1CCC1	none
C=CCNC(=O)c1ccsc1N	DDE Tn6 FP inh 16.6 (no result: Cardiac RTF inh, RTF Ca sens act, C-LANA FP, Keap1 Nrf2 FP)
CCc1nc2ccc(C(=O)Nc3cc(-c4ccccc4)ccc3OC)cn2c1N(CCN(C)C)CC1CC1	none (no result: Cardiac RTF inh, RTF Ca sens act, C-LANA FP, Keap1 Nrf2 FP)
CCOc1ccc(C(=O)NCC(c2cccs2)N2CCOCC2)cc1 (centres undefined)	none
CCCCC(=O)Nc1ccc(C(=O)Nc2ccc(OC)cc2[N+](=O)[O-])cc1	RTF Ca sens act 80.9
NS(=O)(=O)c1ccc(N/N=C/c2cn(-c3ccccc3)nc2-c2cccs2)c([N+](=O)[O-])c1	none
O=C(c1cccc(N2C(=O)c3ccccc3C2=O)c1)N1CCCCCC1	none
COc1ccccc1NC(=O)CN(C)S(=O)(=O)c1ccc(F)cc1	none
CCCNC(=O)Cn1c(=O)/c(=C/c2ccc(-c3ccc([N+](=O)[O-])cc3)o2)s/c1=C\C(=O)C(C)(C)C	RTF Ca sens act 52.3
O=C(Nc1cccc(F)c1)OCCN1CCCC12CCC(c1ccccc1)CC2 (centres undefined)	none (no result: Cardiac RTF inh, RTF Ca sens act, C-LANA FP, Keap1 Nrf2 FP)
CCc1ccc(C2C(C#N)=C(N)SC(N)=C2C#N)cc1	RTF Ca sens act 40.4
C[C@@H]1CN([C@@H](C)CO)C(=O)CCCn2cc(nn2)CO[C@H]1CN(C)C(=O)Nc1ccc(C(F)(F)F)cc1	none (no result: Cardiac RTF inh, RTF Ca sens act, C-LANA FP, Keap1 Nrf2 FP)

Screening results from PubChem.
